Test results as given in paper PMC4832308 (Cancer, 2015).

System: patients with advanced solid tumors or multiple myeloma
Test: phase 1 dose escalation: safety, tolerability, DLT, MTD
Type: in vivo, human
In short: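 Modified accelerated titration from 7.5 mg, oral daily in 28-day cycles. Single-patient cohorts used 100% increments until the first drug-related grade ≥2 toxicity, then 6-patient cohorts used ~50% steps. A dose with ≥2 DLTs was nontolerated. MTD was the last lower dose with 0–1 of 6 DLTs in cycle 1. Adverse events were graded by NCI CTCAE version 4.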

CO[C@H]1CC[C@H](N2C(=O)CNc3ncc(-c4ccc(C(C)(C)O)nc4)nc32)CC1 [CC‐223]
Dyspnea (treatment‐related AE) (45 mg, Any Grade): 1 (11) n (%) | Fatigue (treatment‐related AE) (45 mg, Any Grade): 5 (56) n (%) | Hyperglycemia (treatment‐related AE) (45 mg, Any Grade): 4 (44) n (%) | Increased glycosylated hemoglobin (treatment‐related AE) (45 mg, Any Grade): 2 (22) n (%) | Mucositis (treatment‐related AE) (45 mg, Any Grade): 3 (33) n (%) | Nausea (treatment‐related AE) (45 mg, Any Grade): 6 (67) n (%) | Pruritus (treatment‐related AE) (45 mg, Any Grade): 2 (22) n (%) | Rash (treatment‐related AE) (45 mg, Any Grade): 2 (22) n (%) | Rash pruritic (treatment‐related AE) (45 mg, Any Grade): 0 n (%) | Thrombocytopenia (treatment‐related AE) (45 mg, Any Grade): 2 (22) n (%) | Vomiting (treatment‐related AE) (45 mg, Any Grade): 2 (22) n (%) | Arthralgia (treatment‐related AE) (45 mg, Grade ≥3): 0 n (%) | Asthenia (treatment‐related AE) (45 mg, Grade ≥3): 0 n (%) | Decreased appetite (treatment‐related AE) (45 mg, Grade ≥3): 0 n (%) | Diarrhea (treatment‐related AE) (45 mg, Grade ≥3): 0 n (%) | Dry mouth (treatment‐related AE) (45 mg, Grade ≥3): 0 n (%) | Dysgeusia (treatment‐related AE) (45 mg, Grade ≥3): 0 n (%) | Dyspnea (treatment‐related AE) (45 mg, Grade ≥3): 0 n (%) | Fatigue (treatment‐related AE) (45 mg, Grade ≥3): 1 (11) n (%) | Hyperglycemia (treatment‐related AE) (45 mg, Grade ≥3): 1 (11) n (%) | Increased glycosylated hemoglobin (treatment‐related AE) (45 mg, Grade ≥3): 0 n (%) | Mucositis (treatment‐related AE) (45 mg, Grade ≥3): 0 n (%) | Nausea (treatment‐related AE) (45 mg, Grade ≥3): 0 n (%) | Pruritus (treatment‐related AE) (45 mg, Grade ≥3): 0 n (%) | Rash (treatment‐related AE) (45 mg, Grade ≥3): 1 (11) n (%) | Rash pruritic (treatment‐related AE) (45 mg, Grade ≥3): 0 n (%) | Thrombocytopenia (treatment‐related AE) (45 mg, Grade ≥3): 0 n (%) | Vomiting (treatment‐related AE) (45 mg, Grade ≥3): 0 n (%) | Dose interruptions (60 mg): 7 | Dose reductions (60 mg): 5 | Arthralgia (treatment‐related AE) (60 mg, Any Grade): 2 (29) n (%) | Asthenia (treatment‐related AE) (60 mg, Any Grade): 3 (43) n (%) | Decreased appetite (treatment‐related AE) (60 mg, Any Grade): 2 (29) n (%) | Diarrhea (treatment‐related AE) (60 mg, Any Grade): 5 (71) n (%) | Dry mouth (treatment‐related AE) (60 mg, Any Grade): 0 n (%) | Dysgeusia (treatment‐related AE) (60 mg, Any Grade): 1 (14) n (%) | Dyspnea (treatment‐related AE) (60 mg, Any Grade): 1 (14) n (%) | Fatigue (treatment‐related AE) (60 mg, Any Grade): 7 (100) n (%) | Hyperglycemia (treatment‐related AE) (60 mg, Any Grade): 4 (57) n (%) | Increased glycosylated hemoglobin (treatment‐related AE) (60 mg, Any Grade): 2 (29) n (%) | Mucositis (treatment‐related AE) (60 mg, Any Grade): 5 (71) n (%) | Nausea (treatment‐related AE) (60 mg, Any Grade): 3 (43) n (%) | Pruritus (treatment‐related AE) (60 mg, Any Grade): 0 n (%) | Rash (treatment‐related AE) (60 mg, Any Grade): 3 (43) n (%) | Rash pruritic (treatment‐related AE) (60 mg, Any Grade): 2 (29) n (%) | Thrombocytopenia (treatment‐related AE) (60 mg, Any Grade): 0 n (%) | Vomiting (treatment‐related AE) (60 mg, Any Grade): 5 (71) n (%) | Arthralgia (treatment‐related AE) (60 mg, Grade ≥3): 1 (14) n (%) | Asthenia (treatment‐related AE) (60 mg, Grade ≥3): 0 n (%) | Decreased appetite (treatment‐related AE) (60 mg, Grade ≥3): 0 n (%) | Diarrhea (treatment‐related AE) (60 mg, Grade ≥3): 1 (14) n (%) | Dry mouth (treatment‐related AE) (60 mg, Grade ≥3): 0 n (%) | Dysgeusia (treatment‐related AE) (60 mg, Grade ≥3): 0 n (%) | Dyspnea (treatment‐related AE) (60 mg, Grade ≥3): 0 n (%) | Fatigue (treatment‐related AE) (60 mg, Grade ≥3): 1 (14) n (%) | Hyperglycemia (treatment‐related AE) (60 mg, Grade ≥3): 2 (29) n (%) | Increased glycosylated hemoglobin (treatment‐related AE) (60 mg, Grade ≥3): 0 n (%) | Mucositis (treatment‐related AE) (60 mg, Grade ≥3): 2 (29) n (%) | Nausea (treatment‐related AE) (60 mg, Grade ≥3): 0 n (%) | Pruritus (treatment‐related AE) (60 mg, Grade ≥3): 0 n (%) | Rash (treatment‐related AE) (60 mg, Grade ≥3): 1 (14) n (%) | Rash pruritic (treatment‐related AE) (60 mg, Grade ≥3): 2 (29) n (%) | Thrombocytopenia (treatment‐related AE) (60 mg, Grade ≥3): 0 n (%) | Vomiting (treatment‐related AE) (60 mg, Grade ≥3): 0 n (%) | Arthralgia (treatment‐related AE) (Overall (N = 28), Any Grade): 4 (14) n (%) | Asthenia (treatment‐related AE) (Overall (N = 28), Any Grade): 7 (25) n (%) | Decreased appetite (treatment‐related AE) (Overall (N = 28), Any Grade): 9 (32) n (%) | Diarrhea (treatment‐related AE) (Overall (N = 28), Any Grade): 13 (46) n (%) | Dry mouth (treatment‐related AE) (Overall (N = 28), Any Grade): 3 (11) n (%) | Dysgeusia (treatment‐related AE) (Overall (N = 28), Any Grade): 5 (18) n (%) | Dyspnea (treatment‐related AE) (Overall (N = 28), Any Grade): 3 (11) n (%) | Fatigue (treatment‐related AE) (Overall (N = 28), Any Grade): 18 (64) n (%) | Hyperglycemia (treatment‐related AE) (Overall (N = 28), Any Grade): 12 (43) n (%) | Increased glycosylated hemoglobin (treatment‐related AE) (Overall (N = 28), Any Grade): 4 (14) n (%) | Mucositis (treatment‐related AE) (Overall (N = 28), Any Grade): 11 (39) n (%) | Nausea (treatment‐related AE) (Overall (N = 28), Any Grade): 14 (50) n (%) | Pruritus (treatment‐related AE) (Overall (N = 28), Any Grade): 4 (14) n (%) | Rash (treatment‐related AE) (Overall (N = 28), Any Grade): 7 (25) n (%) | Rash pruritic (treatment‐related AE) (Overall (N = 28), Any Grade): 3 (11) n (%) | Thrombocytopenia (treatment‐related AE) (Overall (N = 28), Any Grade): 3 (11) n (%) | Vomiting (treatment‐related AE) (Overall (N = 28), Any Grade): 9 (32) n (%) | Arthralgia (treatment‐related AE) (Overall (N = 28), Grade ≥3): 1 (4) n (%) | Asthenia (treatment‐related AE) (Overall (N = 28), Grade ≥3): 0 n (%) | Decreased appetite (treatment‐related AE) (Overall (N = 28), Grade ≥3): 0 n (%) | Diarrhea (treatment‐related AE) (Overall (N = 28), Grade ≥3): 1 (4) n (%) | Dry mouth (treatment‐related AE) (Overall (N = 28), Grade ≥3): 0 n (%) | Dysgeusia (treatment‐related AE) (Overall (N = 28), Grade ≥3): 0 n (%) | Dyspnea (treatment‐related AE) (Overall (N = 28), Grade ≥3): 0 n (%) | Fatigue (treatment‐related AE) (Overall (N = 28), Grade ≥3): 2 (7) n (%) | Hyperglycemia (treatment‐related AE) (Overall (N = 28), Grade ≥3): 5 (18) n (%) | Increased glycosylated hemoglobin (treatment‐related AE) (Overall (N = 28), Grade ≥3): 0 n (%) | Mucositis (treatment‐related AE) (Overall (N = 28), Grade ≥3): 2 (7) n (%) | Nausea (treatment‐related AE) (Overall (N = 28), Grade ≥3): 0 n (%) | Pruritus (treatment‐related AE) (Overall (N = 28), Grade ≥3): 0 n (%) | Rash (treatment‐related AE) (Overall (N = 28), Grade ≥3): 2 (7) n (%) | Rash pruritic (treatment‐related AE) (Overall (N = 28), Grade ≥3): 2 (7) n (%) | Thrombocytopenia (treatment‐related AE) (Overall (N = 28), Grade ≥3): 0 n (%) | Vomiting (treatment‐related AE) (Overall (N = 28), Grade ≥3): 0 n (%) | Dose interruptions (Total): 22 | treatment‐related AE: asthenia (all patients, any grade): 25% | treatment‐related AE: decreased appetite (all patients, any grade): 32% | treatment‐related AE: fatigue (all patients, any grade): 64% | treatment‐related AE: nausea (all patients, any grade): 50% | treatment‐related AE: rash (all patients, any grade): 25% | treatment‐related AE: vomiting (all patients, any grade): 32% | treatment‐related AE: hyperglycemia (all patients, grade ≥3): 18% | patients requiring dose interruptions (at the MTD (45 mg/d)): 55.6% | patients requiring dose reductions (at the MTD (45 mg/d)): 11.1% | treatment‐related hyperglycemia, number of patients (grade ≥3, 30‐mg/d cohort): 2 n | treatment‐related hyperglycemia, number of patients (grade ≥3, 45‐mg/d cohort): 1 n | treatment‐related hyperglycemia, number of patients (grade ≥3, 60‐mg/d cohort): 2 n | maximum tolerated dosage (MTD) (oral daily dosing, 28‐day cycles): 45 mg/day | median time to dose reduction (overall): 25 days | increases in glucose, insulin, and C‐peptide levels (patients receiving doses ≥30 mg/d): dose‐dependent | patients with dose‐limiting toxicities (treatment cycle 1, all cohorts): Four
